Source: ChEMBL document CHEMBL1147083, “High-throughput synergy screening identifies microbial metabolites as combination agents for the treatment of fungal infections” (Proc Natl Acad Sci U S A, 2007)

Columns and labels:
[1] = system: Candida parapsilosis; assay: Antifungal activity against Candida parapsilosis infected cyclophosphamide-immunocompromized Crl:CD1(ICR) mouse assessed as survival at 0.5 mg/kg, po for 5 days; type: functional
Method in brief: (§1)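 Female ICR (Crl:CD-1) mice on cyclophosphamide 100 mg/kg i.p. daily for 3 days, then infected i.p. on day 3 with 1 × 10^4 C. parapsilosis ATCC 22019 blastospores. Oral gavage dosing started 6 h postinfection and continued once daily for 5 days, with saline placebo. Mice observed thrice daily for […]. Moribund animals were killed and counted as dying the next day. Mean survival time compared to controls by one-way ANOVA and Kaplan–Meier.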

[2] = system: Candida parapsilosis; assay: Antifungal activity against Candida parapsilosis infected cyclophosphamide-immunocompromized Crl:CD1(ICR) mouse assessed as fungal density in kidney at 0.5 mg/kg, po for 5 days measured on day 12; type: functional
Method in brief: (§2)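 Female specific-pathogen-free ICR (Crl:CD-1) mice, ≈20–22 g, made neutropenic with cyclophosphamide 100 mg/kg i.p. once daily for 3 days. On day 3, infected i.p. with 1 × 10^4 C. parapsilosis ATCC 22019 blastospores. Oral gavage dosing began 6 h postinfection, then once daily for 5 days; placebo was 0.1 ml saline. Left kidney or lungs homogenized in 0.9% saline and plated on Sabouraud dextrose agar, 48 h at 35°C. Result is log10 cfu/g (n = 5).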

[3] = system: Candida parapsilosis; assay: Antifungal activity against Candida parapsilosis infected cyclophosphamide-immunocompromized Crl:CD1(ICR) mouse assessed as fungal density in lung at 0.5 mg/kg, po for 5 days measured on day 12; type: functional; method in brief: as §2
[4] = system: Candida parapsilosis; assay: Antifungal activity against Candida parapsilosis infected cyclophosphamide-immunocompromized Crl:CD1(ICR) mouse assessed as fungal density in brain at 0.5 mg/kg, po for 5 days measured on day 12; type: functional
[5] = system: HepG2; assay: Toxicity against human HepG2 cells at 100 ug/ml; type: cell-based
[6] = system: HepG2; assay: Toxicity against human HepG2 cells at 50 ug/ml; type: cell-based
[7] = system: HepG2; assay: Toxicity against human HepG2 cells at 6.25 ug/ml in presence of merine microbial F10104 extract; type: cell-based
[8] = system: Candida parapsilosis; assay: Antifungal activity against Candida parapsilosis infected cyclophosphamide-immunocompromized Crl:CD1(ICR) mouse assessed as survival at 0.5 mg/kg, po for 5 days in presence of beauvericin; type: functional; method in brief: as §1
[9] = system: Candida parapsilosis; assay: Antifungal activity against Candida parapsilosis infected cyclophosphamide-immunocompromized Crl:CD1(ICR) mouse assessed as survival at 10 mg/kg, po for 5 days; type: functional; method in brief: as §1
[10] = system: Candida parapsilosis; assay: Antifungal activity against Candida parapsilosis infected cyclophosphamide-immunocompromized Crl:CD1(ICR) mouse assessed as survival at 50 mg/kg, po for 5 days; type: functional; method in brief: as §1
[11] = system: Candida parapsilosis; assay: Antifungal activity against Candida parapsilosis infected cyclophosphamide-immunocompromized Crl:CD1(ICR) mouse assessed as fungal density in kidney at 0.5 mg/kg, po for 5 days measured on day 12 in presence beauvericin; type: functional; method in brief: as §2
[12] = system: Candida parapsilosis; assay: Antifungal activity against Candida parapsilosis infected cyclophosphamide-immunocompromized Crl:CD1(ICR) mouse assessed as fungal density in kidney at 10 mg/kg, po for 5 days measured on day 12; type: functional; method in brief: as §2
[13] = system: Candida parapsilosis; assay: Antifungal activity against Candida parapsilosis infected cyclophosphamide-immunocompromized Crl:CD1(ICR) mouse assessed as fungal density in kidney at 50 mg/kg, po for 5 days measured on day 12; type: functional; method in brief: as §2
[14] = system: Candida parapsilosis; assay: Antifungal activity against Candida parapsilosis infected cyclophosphamide-immunocompromized Crl:CD1(ICR) mouse assessed as fungal density in lung at 0.5 mg/kg, po for 5 days measured on day 12 in presence beauvericin; type: functional; method in brief: as §2
[15] = system: Candida parapsilosis; assay: Antifungal activity against Candida parapsilosis infected cyclophosphamide-immunocompromized Crl:CD1(ICR) mouse assessed as fungal density in lung at 10 mg/kg, po for 5 days measured on day 12; type: functional; method in brief: as §2
[16] = system: Candida parapsilosis; assay: Antifungal activity against Candida parapsilosis infected cyclophosphamide-immunocompromized Crl:CD1(ICR) mouse assessed as fungal density in lung at 50 mg/kg, po for 5 days measured on day 12; type: functional; method in brief: as §2

SMILES | Survival [1] [days] | Log10 cfu [2] | Log10 cfu [3] | Log10 cfu [4] | Activity [5] | Activity [6] | Activity [7] | Survival [8] [days] | Survival [9] [days] | Survival [10] [days] | Log10 cfu [11] | Log10 cfu [12] | Log10 cfu [13] | Log10 cfu [14] | Log10 cfu [15] | Log10 cfu [16]
CC(C)[C@@H]1OC(=O)[C@@H](Cc2ccccc2)N(C)C(=O)[C@H](C(C)C)OC(=O)[C@@H](Cc2ccccc2)N(C)C(=O)[C@H](C(C)C)OC(=O)[C@@H](Cc2ccccc2)N(C)C1=O (single isomer, unassigned) [BEAUVERICIN] | 8.3 | 9.3 | 5.2 | 3.2 |  |  |  |  |  |  |  |  |  |  |  | 
CC(=O)N1CCN(c2ccc(OCC3COC(Cn4ccnc4)(c4ccc(Cl)cc4Cl)O3)cc2)CC1 (centres undefined) [KETOCONAZOLE] | 9.2 | 8.4 | 4.8 |  | Toxic | Toxic | Non-toxic | >21 | 14.2 | 19.4 | 1.3 | 7.6 | 5.5 | 1.2 | 3.5 | 2.6
